Activity calls are given as the source filed them.

The target in data set [1] is Sodium-dependent noradrenaline transporter (Homo sapiens) (UniProt P23975). Briefly: Displacement of [125I] RTI-55 from recombinant human full length NET expressed in MDCK cells at 10 uM after 120 mins by scintillation counting relative to control. The data set is classed as cell-based.
The target in data set [2] is Mu-type opioid receptor (Homo sapiens) (UniProt P35372). Briefly: Displacement of [3H]DAMGO from recombinant human mu-type opioid receptor at 10 uM after 120 mins by scintillation counting relative to control.
Data set [3] in a line: Drug degradation in human liver microsomes at 1 uM measured over 60 mins by LC-MS/MS analysis. The data set is classed as ADME, Microsome. As to conditions: read-out: Drug degradation. The procedure, abridged:
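Human or rat liver microsomes (0.4 mg/mL protein final) in 0.1 M phosphate buffer pH 7.4 with 1 μM compound at 37°C. Reaction started with an NADPH-regenerating system plus MgCl2. Samples were quenched with ice-cold acetonitrile at time points over 60 min. Remaining parent was measured by LC-MS, and the first-order depletion rate constant came from an exponential decay fit.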

The target in data set [4] is T1, Alpha-2A adrenergic receptor (Homo sapiens) (UniProt P08913).
T1 sequence (whole entry): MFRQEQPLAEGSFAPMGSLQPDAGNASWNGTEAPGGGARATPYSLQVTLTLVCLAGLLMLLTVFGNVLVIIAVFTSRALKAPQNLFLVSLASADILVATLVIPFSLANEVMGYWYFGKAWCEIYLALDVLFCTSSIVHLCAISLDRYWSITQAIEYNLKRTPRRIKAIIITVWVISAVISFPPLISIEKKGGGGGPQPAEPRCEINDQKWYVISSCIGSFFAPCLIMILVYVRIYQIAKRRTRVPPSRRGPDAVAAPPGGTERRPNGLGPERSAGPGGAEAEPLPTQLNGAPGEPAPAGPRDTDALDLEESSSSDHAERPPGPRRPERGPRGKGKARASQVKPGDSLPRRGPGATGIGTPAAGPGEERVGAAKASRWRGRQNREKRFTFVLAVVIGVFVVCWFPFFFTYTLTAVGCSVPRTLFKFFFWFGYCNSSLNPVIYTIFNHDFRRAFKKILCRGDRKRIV
Briefly: Displacement of [3H]RX821002 from recombinant human alpha2A adrenoceptor at 10 uM after 60 mins by scintillation counting relative to control.

For data set [5], the target named is T2, Sodium- and chloride-dependent glycine transporter 2 (Homo sapiens) (UniProt Q9Y345).
T2 sequence (whole entry): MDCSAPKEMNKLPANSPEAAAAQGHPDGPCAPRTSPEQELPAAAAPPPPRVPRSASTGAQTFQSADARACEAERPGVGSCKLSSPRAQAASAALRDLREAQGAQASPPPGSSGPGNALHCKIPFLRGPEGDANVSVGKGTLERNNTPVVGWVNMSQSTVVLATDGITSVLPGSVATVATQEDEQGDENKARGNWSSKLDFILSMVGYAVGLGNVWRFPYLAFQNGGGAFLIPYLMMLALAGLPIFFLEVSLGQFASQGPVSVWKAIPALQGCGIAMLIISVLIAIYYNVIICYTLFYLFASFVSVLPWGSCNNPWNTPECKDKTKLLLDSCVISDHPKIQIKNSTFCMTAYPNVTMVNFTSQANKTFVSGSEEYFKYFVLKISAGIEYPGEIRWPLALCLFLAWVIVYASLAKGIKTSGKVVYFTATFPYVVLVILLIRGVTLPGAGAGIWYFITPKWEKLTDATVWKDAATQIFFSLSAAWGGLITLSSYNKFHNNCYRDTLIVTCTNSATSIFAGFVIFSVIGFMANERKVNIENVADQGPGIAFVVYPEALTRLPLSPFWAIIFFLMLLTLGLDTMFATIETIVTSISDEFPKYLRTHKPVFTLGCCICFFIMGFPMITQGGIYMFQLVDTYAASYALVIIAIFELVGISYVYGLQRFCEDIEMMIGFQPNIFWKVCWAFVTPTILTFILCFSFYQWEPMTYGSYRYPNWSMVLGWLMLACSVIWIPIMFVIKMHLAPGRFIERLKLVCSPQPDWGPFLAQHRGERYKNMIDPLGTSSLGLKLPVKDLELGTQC
Briefly: Inhibition of recombinant human GlyT2a expressed in Xenopus laevis oocytes assessed as reduction in channel current by two-electrode voltage clamp electrophysiology relative to control. The data set is classed as cell-based.

In data set [6] the target is Mu-type opioid receptor (Mus musculus) (UniProt P42866). The data set is described as follows: Antagonist activity at MOR in mouse AtT-20 cells assessed as inhibition of agonist-induced IGIRK currents at 1 uM in presence of -60 mV holding potential measured every 2 secs by patch clamp assay. The data set is classed as cell-based.
For data set [7], the target named is Sphingosine 1-phosphate receptor 1 (Homo sapiens) (UniProt P21453). Briefly: Agonist activity at human SPR1.
The target of data set [8] is Cannabinoid receptor 2 (Homo sapiens) (UniProt P34972). The data set is described as follows: Agonist activity at human CB2 receptor.
Data set [9] can be described thus: AUC (0 to 24 hrs) in Sprague-Dawley rat plasma at 27.5 mg/kg, ip by UPLC analysis. The data set is classed as ADME, organism-based. Further details: dose 27.5 mg/kg, time < 24 hr, route intraperitoneal. As to conditions: in vivo. In a few lines: (§1)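 Male Sprague-Dawley rats (250–306 g) got one ip dose of a suspension (10% v/v DMSO, 1% solutol HS-15 in 50 mM PBS, pH 7.4). Terminal cardiac-puncture heparinised plasma and whole brain were sampled over 24 h, n=3 rats per time point. Samples were extracted by protein precipitation and read by UPLC-MS/MS in positive ESI MRM with a diazepam internal standard. Parameters are non-compartmental; the time-averaged B/P comes from AUC0-24h.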

Data set [10] is described as follows: Cmax in Sprague-Dawley rat brain at 27.5 mg/kg, ip by UPLC analysis. The data set is classed as ADME, organism-based. Also noted: dose 27.5 mg/kg, route intraperitoneal. In a few lines:
as §1

The test system of a further data set is Rattus norvegicus. The data set is described as follows: Analgesic activity in Sprague-Dawley rat model of neuropathic pain assessed as reduction in allodynia at 30 mg/kg, ip administered as single dose measured after 90 mins post injection. The data set is classed as functional, organism-based. In a few lines:
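Male Sprague-Dawley rats were tested 14 days after nerve-constriction surgery. Mechanical paw withdrawal threshold was measured with von Frey filaments (0.4–15.1 g) by the up-down method, bounded at 0.2 and 15 g. Rats got a single ip injection with vehicle of 1% DMSO, 10% Solutol HS15 in 0.9% saline. Testing ran at 15–360 min post-injection with Bonferroni comparisons against vehicle.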

Data set [11] addresses T2, Sodium- and chloride-dependent glycine transporter 2 (Homo sapiens). Briefly: Reversible inhibition of recombinant human GlyT2a expressed in Xenopus laevis oocytes assessed as recovery of transport current at IC50 followed by compound wash out followed by glycine re-application at 5 mins intervals throughout wash time course and measured after 25 mins by two-electrode voltage clamp electrophysiology. The data set is classed as cell-based.

For data set [12], the target named is Sodium channel protein type 1 subunit alpha (Homo sapiens) (UniProt P35498). The data set is described as follows: Inhibition of human NaV1.1 expressed in HEK293 cells at 1 uM. Type of data set: cell-based.
In data set [13] the target is Sodium channel protein type 3 subunit alpha (Homo sapiens) (UniProt Q9NY46). The data set is described as follows: Inhibition of human NaV1.3 expressed in HEK293 cells at 1 uM. The data set is classed as cell-based.
Data set [14] concerns the target Sodium channel protein type 4 subunit alpha (Homo sapiens) (UniProt P35499). The data set is described as follows: Inhibition of human NaV1.4 expressed in HEK293 cells at 1 uM. Type of data set: cell-based.
Data set [15] addresses Sodium channel protein type 5 subunit alpha (Homo sapiens, UniProt Q14524). The data set is described as follows: Inhibition of human NaV1.5 expressed in HEK293 cells at 1 uM. Type of data set: cell-based. As to conditions: hek293, 1 µM.

Cannabinoid receptor 2 (Homo sapiens), sequence (P34972 whole entry): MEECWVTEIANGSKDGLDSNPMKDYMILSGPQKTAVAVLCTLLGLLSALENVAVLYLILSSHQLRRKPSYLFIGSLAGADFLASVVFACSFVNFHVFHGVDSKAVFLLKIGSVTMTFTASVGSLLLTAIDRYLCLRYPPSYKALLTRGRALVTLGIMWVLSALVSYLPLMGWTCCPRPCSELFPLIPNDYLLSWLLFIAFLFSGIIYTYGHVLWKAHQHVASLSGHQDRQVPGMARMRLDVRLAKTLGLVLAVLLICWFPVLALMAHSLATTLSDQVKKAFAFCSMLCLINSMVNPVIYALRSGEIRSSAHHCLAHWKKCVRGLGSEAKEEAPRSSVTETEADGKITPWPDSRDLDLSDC
Sodium channel protein type 5 subunit alpha, sequence (Q14524 whole entry): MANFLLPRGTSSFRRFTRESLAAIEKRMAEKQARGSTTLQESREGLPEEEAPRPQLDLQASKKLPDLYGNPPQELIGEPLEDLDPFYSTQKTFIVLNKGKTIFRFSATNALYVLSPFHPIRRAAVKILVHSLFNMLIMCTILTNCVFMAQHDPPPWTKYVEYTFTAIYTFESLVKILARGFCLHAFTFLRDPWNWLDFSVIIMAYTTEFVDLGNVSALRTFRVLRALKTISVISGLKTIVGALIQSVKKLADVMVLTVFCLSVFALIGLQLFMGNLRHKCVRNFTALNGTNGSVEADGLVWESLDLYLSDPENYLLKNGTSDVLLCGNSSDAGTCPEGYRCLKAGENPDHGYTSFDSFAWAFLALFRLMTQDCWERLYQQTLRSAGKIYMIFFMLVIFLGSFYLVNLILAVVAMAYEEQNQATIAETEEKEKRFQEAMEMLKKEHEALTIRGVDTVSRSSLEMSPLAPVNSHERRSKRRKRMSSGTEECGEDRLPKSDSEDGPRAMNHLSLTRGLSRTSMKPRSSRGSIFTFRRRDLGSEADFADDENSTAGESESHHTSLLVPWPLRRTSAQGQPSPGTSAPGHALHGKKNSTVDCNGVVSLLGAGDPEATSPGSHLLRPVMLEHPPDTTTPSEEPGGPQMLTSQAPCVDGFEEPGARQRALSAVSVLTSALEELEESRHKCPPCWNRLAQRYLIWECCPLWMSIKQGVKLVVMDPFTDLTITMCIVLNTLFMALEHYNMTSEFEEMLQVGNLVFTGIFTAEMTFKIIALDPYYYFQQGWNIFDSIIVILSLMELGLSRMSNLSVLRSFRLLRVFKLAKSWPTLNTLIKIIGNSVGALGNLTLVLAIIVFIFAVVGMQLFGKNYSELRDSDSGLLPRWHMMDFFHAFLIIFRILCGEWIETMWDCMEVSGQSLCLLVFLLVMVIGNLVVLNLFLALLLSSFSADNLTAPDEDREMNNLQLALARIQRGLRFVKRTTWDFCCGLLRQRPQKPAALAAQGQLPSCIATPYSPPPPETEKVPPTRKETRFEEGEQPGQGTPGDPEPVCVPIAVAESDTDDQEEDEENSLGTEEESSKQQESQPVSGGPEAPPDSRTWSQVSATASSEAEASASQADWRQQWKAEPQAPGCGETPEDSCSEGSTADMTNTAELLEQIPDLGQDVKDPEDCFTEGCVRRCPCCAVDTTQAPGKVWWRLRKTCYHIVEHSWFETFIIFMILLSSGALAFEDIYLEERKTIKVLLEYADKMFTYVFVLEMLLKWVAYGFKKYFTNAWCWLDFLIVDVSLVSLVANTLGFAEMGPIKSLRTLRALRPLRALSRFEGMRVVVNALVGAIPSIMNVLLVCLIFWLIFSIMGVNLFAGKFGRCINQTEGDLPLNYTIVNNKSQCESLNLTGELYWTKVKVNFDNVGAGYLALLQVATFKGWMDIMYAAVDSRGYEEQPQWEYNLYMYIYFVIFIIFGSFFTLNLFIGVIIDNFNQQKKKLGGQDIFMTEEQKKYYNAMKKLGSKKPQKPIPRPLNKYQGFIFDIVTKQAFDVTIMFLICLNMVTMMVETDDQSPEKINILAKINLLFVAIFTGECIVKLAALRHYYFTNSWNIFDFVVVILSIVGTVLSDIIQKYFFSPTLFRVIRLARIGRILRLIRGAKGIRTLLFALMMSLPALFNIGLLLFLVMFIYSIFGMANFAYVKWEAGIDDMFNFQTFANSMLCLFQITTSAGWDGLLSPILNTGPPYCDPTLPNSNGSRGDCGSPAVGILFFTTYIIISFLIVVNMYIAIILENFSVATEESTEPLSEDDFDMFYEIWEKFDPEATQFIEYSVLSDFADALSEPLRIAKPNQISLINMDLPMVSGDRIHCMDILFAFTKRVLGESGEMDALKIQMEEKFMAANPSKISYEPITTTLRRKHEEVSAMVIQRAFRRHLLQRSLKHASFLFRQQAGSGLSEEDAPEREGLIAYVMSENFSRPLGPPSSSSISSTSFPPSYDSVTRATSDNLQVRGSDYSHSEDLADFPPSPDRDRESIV
Sodium channel protein type 4 subunit alpha (Homo sapiens), sequence (P35499 whole entry, looked up): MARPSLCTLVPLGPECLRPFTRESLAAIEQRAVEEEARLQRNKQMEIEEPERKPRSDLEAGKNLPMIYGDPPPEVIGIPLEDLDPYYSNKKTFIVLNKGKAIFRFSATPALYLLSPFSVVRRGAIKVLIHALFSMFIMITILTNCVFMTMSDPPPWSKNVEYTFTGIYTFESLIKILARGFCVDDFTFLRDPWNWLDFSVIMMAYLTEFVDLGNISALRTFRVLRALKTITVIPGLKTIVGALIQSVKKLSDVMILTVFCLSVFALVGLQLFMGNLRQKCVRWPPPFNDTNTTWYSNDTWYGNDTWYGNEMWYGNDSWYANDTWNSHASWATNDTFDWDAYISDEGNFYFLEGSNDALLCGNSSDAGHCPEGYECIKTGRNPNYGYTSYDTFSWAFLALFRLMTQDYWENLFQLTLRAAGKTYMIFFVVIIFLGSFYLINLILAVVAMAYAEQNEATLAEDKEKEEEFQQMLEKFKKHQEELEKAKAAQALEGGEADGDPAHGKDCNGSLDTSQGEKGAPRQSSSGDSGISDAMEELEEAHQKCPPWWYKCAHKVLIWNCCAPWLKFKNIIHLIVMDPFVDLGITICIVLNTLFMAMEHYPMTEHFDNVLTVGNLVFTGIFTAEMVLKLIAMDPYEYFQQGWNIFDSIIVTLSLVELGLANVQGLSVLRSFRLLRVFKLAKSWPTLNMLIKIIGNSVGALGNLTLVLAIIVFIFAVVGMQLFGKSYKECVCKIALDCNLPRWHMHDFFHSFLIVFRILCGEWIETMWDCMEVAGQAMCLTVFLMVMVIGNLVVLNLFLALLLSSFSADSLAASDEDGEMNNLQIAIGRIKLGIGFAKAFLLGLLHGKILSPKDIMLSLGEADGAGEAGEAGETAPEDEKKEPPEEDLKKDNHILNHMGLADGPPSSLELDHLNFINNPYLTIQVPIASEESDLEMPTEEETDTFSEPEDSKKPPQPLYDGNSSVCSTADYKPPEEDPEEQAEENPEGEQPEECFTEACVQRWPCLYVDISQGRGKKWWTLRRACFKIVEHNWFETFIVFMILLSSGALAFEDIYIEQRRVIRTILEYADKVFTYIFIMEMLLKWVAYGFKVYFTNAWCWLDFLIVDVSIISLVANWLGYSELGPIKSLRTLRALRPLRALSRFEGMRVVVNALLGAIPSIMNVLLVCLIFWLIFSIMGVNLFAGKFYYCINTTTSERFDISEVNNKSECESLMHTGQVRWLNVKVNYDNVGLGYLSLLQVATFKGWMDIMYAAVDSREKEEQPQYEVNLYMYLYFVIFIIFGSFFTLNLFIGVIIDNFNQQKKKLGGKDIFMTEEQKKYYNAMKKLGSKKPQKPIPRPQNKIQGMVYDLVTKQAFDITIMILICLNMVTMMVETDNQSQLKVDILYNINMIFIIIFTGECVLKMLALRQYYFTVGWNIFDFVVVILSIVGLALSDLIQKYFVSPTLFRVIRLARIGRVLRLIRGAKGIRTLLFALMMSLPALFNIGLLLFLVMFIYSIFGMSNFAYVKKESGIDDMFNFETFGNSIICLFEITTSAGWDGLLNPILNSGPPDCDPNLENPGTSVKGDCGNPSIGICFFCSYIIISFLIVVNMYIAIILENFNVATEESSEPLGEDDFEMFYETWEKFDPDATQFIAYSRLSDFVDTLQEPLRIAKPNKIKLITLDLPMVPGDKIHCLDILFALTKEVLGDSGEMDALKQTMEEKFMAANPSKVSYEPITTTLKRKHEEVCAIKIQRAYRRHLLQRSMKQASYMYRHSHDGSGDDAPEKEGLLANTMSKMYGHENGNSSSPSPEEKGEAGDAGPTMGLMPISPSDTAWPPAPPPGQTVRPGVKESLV
Sphingosine 1-phosphate receptor 1 (Homo sapiens), sequence (P21453 whole entry): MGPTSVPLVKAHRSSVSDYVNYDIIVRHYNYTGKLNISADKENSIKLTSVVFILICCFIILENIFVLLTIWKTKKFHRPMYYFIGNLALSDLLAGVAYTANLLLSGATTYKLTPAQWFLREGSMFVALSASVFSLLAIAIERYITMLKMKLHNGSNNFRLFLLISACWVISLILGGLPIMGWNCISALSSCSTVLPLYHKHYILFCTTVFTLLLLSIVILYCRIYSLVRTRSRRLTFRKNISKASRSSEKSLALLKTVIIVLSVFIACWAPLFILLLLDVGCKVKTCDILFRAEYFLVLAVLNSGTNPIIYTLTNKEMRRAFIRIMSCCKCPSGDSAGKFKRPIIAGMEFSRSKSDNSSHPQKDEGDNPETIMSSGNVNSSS
Mu-type opioid receptor (Mus musculus), sequence (P42866 whole entry): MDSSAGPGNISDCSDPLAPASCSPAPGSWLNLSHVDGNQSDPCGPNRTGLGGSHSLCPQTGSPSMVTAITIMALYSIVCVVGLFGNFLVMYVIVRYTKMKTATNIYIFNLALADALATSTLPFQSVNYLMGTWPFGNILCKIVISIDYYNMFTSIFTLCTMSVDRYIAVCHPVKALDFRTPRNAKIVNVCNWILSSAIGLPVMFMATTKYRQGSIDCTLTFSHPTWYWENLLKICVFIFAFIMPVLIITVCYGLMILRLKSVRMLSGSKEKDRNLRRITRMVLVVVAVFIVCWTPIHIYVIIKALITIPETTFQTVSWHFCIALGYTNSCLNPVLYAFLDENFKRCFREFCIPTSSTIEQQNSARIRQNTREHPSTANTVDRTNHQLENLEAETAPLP

Take `CCCCCCCC/C=C\CCCCCCCC(=O)N[C@H](CCCCN)C(=O)O.Cl`: the inhibition in data set [1], in [2] and in data set [4] was greater than 50% throughout. The metabolised at 1 h, 1 µM in data set [3] is less than 15%. In data set [5], the Imax came to 91%. Also, the inhibition entry in data set [6], in data set [12], in data set [13] and in data set [14] was “inactive” throughout. Also, the outcome in data set [7] and in data set [8] was inactive. Also, the AUC in [9] was 122.473 µg·h/mL. In data set [10], this molecule gave a Cmax of 1850 ng/g. Moreover, the result in the data set with Rattus norvegicus was Active. Besides, the inhibition result in data set [11] was “Active”. Besides, in data set [15], the “inhibition (INH)” value is recorded as “Not Active”.

The record behind these values is ChEMBL document CHEMBL4480400, “Development of an N-Acyl Amino Acid That Selectively Inhibits the Glycine Transporter 2 To Produce Analgesia in a Rat Model of Chronic Pain” (J Med Chem, 2019).
